Test [1] has as its target T1, Prostaglandin G/H synthase 2 (Homo sapiens) (UniProt P35354).
T1 sequence (whole entry): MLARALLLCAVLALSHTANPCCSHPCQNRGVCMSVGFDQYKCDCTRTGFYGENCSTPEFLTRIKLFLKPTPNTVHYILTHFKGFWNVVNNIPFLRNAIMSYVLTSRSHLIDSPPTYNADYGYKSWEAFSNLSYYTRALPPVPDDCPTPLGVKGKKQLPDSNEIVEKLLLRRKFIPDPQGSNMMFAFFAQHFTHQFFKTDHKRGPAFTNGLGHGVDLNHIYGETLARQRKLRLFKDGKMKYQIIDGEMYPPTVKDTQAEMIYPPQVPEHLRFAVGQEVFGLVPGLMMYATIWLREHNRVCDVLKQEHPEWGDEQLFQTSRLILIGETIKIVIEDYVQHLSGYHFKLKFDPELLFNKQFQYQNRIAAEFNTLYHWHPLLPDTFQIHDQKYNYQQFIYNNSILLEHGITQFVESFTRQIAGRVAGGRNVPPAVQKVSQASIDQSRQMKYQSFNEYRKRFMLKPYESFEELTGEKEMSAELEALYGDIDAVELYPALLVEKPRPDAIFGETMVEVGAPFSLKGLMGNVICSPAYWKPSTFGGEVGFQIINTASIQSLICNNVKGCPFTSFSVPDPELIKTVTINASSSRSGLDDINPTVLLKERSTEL
The test is described as follows: Inhibition of human recombinant COX2 assessed as residual activity at 30 uM preincubated for 5 mins by measuring 12-HHT level using HPLC method relative to control. In outline: (§1)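 Isolated COX-1 and COX-2 enzymes were each exposed to inhibitor at 30 μM in 0.1% DMSO vehicle. Activity was read as 12-HHT concentration as a percentage of vehicle control, n=3-5, with ANOVA and Tukey HSD versus vehicle.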

Test [2] deals with T2, Prostaglandin E synthase (Homo sapiens, UniProt O14684).
T2 sequence (O14684 whole entry): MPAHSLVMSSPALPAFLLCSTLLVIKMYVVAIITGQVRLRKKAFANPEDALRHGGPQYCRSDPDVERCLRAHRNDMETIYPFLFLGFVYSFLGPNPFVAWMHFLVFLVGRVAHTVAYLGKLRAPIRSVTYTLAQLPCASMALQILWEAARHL
The test is described as follows: Inhibition of mPGES1 in IL1-beta treated human A549 cell microsomal membrane assessed as residual enzyme activity after 1 min by measuring PGE2 level using RP-HPLC method. The test is classed as microsomes, Microsome. The gist of the method:
(§2)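 Cell-free assay using microsomes from A549 cells as the PGE2 synthase source. Compounds were tested at four concentrations (10 μM, 1 μM, 100 nM, 10 nM; 1 nM where needed) in 0.1% DMSO vehicle. Read-out was PGE2 level as a percentage of vehicle control, n=3-5, with ANOVA and Tukey HSD versus vehicle.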

Test [3] has as its target T3, Prostaglandin E synthase (Homo sapiens) (UniProt O14684).
T3 sequence (whole entry): T2 sequence (O14684 whole entry)
Description: Inhibition of mPGES1 in IL1-beta treated human A549 cell microsomal membrane assessed as residual enzyme activity at 10 uM after 1 min by measuring PGE2 level using RP-HPLC method relative to control. Type of test: microsomes. Particulars: Microsome. In outline: as §2

Test [4] addresses T4, Prostaglandin G/H synthase 1 (Ovis aries) (UniProt P05979).
T4 sequence (whole entry): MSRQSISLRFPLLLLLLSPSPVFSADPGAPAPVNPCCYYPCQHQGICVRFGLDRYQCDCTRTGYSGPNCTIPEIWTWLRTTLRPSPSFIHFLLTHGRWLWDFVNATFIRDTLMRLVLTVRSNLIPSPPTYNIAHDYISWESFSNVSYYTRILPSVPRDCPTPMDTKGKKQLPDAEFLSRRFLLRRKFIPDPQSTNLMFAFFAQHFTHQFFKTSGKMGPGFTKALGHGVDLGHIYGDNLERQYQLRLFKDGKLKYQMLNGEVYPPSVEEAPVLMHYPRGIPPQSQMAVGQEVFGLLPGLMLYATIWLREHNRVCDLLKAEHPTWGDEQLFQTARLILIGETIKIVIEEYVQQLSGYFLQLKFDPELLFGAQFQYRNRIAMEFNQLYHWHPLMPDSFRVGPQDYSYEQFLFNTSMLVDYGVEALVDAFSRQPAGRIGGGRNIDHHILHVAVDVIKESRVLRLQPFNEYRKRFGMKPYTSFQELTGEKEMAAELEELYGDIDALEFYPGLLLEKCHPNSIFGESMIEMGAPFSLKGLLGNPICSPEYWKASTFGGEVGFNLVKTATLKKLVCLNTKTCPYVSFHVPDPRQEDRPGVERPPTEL
Description: Inhibition of ovine COX1 assessed as residual enzyme activity at 30 uM preincubated for 5 mins by measuring 12-HHT level using HPLC method relative to control. In outline: as §1

The nature of test [5]: Inhibition of 5-lipoxygenase in bovine polymorphonuclear leucocytes assessed as formation of LTB4 by HPLC method. Type of test: cell-based. Particulars: Bos taurus.
Test [6] addresses T2, Prostaglandin E synthase. The test is described as follows: Inhibition of mPGES1 in IL1-beta treated human A549 cell microsomal membrane assessed as blockade of PGH2 to PGE2 conversion after 1 min. The test is classed as microsomes, Microsome. The gist of the method:
as §2

Test [7] in a line: Inhibition of rat mPGES1.

SMILES strings stand for the structures. Activity calls are given as the source filed them. The rule behind the calls is not given here.

Broadly, the IC50 is the concentration needed to halve the response being measured. Take `CC1(C)Cc2c(-c3ccccc3)c(-c3ccc4ccoc4c3)c(CC(=O)O)n2C1`: the Activity in test [1] is 75.8%; in test [3] it was 42.1%; in test [4] it was 94%. Also, the IC50 on Prostaglandin E synthase [2] amounted to 6200 nM.

As to `Cc1ccc(S(=O)(=O)NC(=O)CCc2c(-c3ccc(Cl)cc3)c(-c3ccccc3)c3n2CC(C)(C)C3)cc1`, in test [1], the outcome was inactive. Also, the IC50 on Prostaglandin E synthase [2] was determined as 2100 nM. For the same molecule, the Activity came out at 23.2% in test [3] and 29.2% in test [4].

For the molecule `CC1(C)Cc2c(-c3ccccc3)c(-c3ccc(Cl)cc3)c(CC(=O)NS(C)(=O)=O)n2C1`, the Activity in test [3] was found to be 63.1%. In test [5], the IC50 amounted to 230 nM.

`CC1(C)Cc2c(-c3ccccc3)c(-c3ccc([N+](=O)[O-])cc3)c(CC(=O)O)n2C1`: the Activity in test [3] was 58.8%. Moreover, the IC50 in test [5] is 1500 nM.

Consider `CC1(C)Cc2c(-c3ccccc3)c(-c3ccc(Cl)cc3)c(Cc3nnn[nH]3)n2C1`, for which the Activity in test [1] came to 46.5%; in test [3], 27.9%; in test [4] it was 37.4%. The IC50 at Prostaglandin E synthase [2] turned out to be 3900 nM; in test [5], 500 nM.

On to `O=C(O)Cc1c(-c2ccc(Cl)cc2)c(-c2ccccc2)c2n1CCC2`, for which the Activity in test [3] was found to be 65.3%. Moreover, the IC50 in test [5] worked out at 1600 nM.

`CC1(C)Cc2c(-c3ccccc3)c(-c3ccc(Cl)cc3)c(CCC(=O)O)n2C1`: the outcome in test [1] was inactive. Further, on Prostaglandin E synthase [2], the IC50 was 7200 nM. For the same molecule, the Activity in test [3] worked out at 47.4%; in test [4], 82.9%.

`CC1(C)Cc2c(-c3ccccc3)c(-c3ccc(Cl)cc3)c(CC(=O)NS(=O)(=O)c3ccccc3)n2C1`: the figures for the Activity in test [1], in test [3] and in test [4] were 43.4%, 28.7% and 25.8%, respectively. Also, the IC50 on Prostaglandin E synthase [2] came to 4500 nM; in test [5], 250 nM.

Regarding `O=C(O)CCc1c(-c2ccc(Cl)cc2)c(-c2ccccc2)c2n1CCC2`, the IC50 on Prostaglandin E synthase [2] turned out to be 1800 nM; in test [5], 1900 nM. The Activity in test [3] was determined as 20.8%.

With `CC1(C)Cc2c(-c3ccccc3)c(-c3ccc(Cl)cc3)c(CC(=O)O)n2C1` [LICOFELONE], the Activity in test [1] turned out to be 53.7%; in test [3], 44.9%; in test [4], 12.4%. For the same molecule, the half-maximal inhibitory concentration (IC50) at Prostaglandin E synthase [2] is 6700 nM; in test [5], 180 nM; on Prostaglandin E synthase [6], 6000 nM.

For the molecule `CC1(C)Cc2c(-c3ccccc3)c(-c3ccc(C(F)(F)F)cc3)c(CC(=O)O)n2C1`, the Activity in test [3] was 56.1%. In test [5], the IC50 was 310 nM.

As to `CC1(C)Cc2c(-c3ccccc3)c(-c3ccc(C(C)(C)C)cc3)c(CC(=O)O)n2C1`, the outcome in test [1] and in test [4] was inactive. For the same molecule, the Activity in test [3] stood at 53.8%. For the same molecule, the IC50 in test [5] was 180 nM.

For `Cc1ccc(S(=O)(=O)NC(=O)Cc2c(-c3ccc(Cl)cc3)c(-c3ccccc3)c3n2CC(C)(C)C3)cc1`, the figures for the Activity in test [1], in test [3] and in test [4] were 13.6%, 32.2% and 8.6%, respectively. Moreover, the figures for the IC50 (on Prostaglandin E synthase [2]; in test [5]) were 4800 nM and 260 nM, respectively.

`CCC1(CC)Cc2c(-c3ccccc3)c(-c3ccc(Cl)cc3)c(CC(=O)NS(C)(=O)=O)n2C1`: the IC50 at Prostaglandin E synthase [2] turned out to be 5900 nM. Moreover, in test [3], the Activity is 38.5%.

As for `CC(C)c1ccc2c(c1)c(SC(C)(C)C)c(CC(C)(C)C(=O)O)n2Cc1ccc(Cl)cc1`, the figures for the Activity in test [1], in test [3] and in test [4] were 56.7%, 22.5% and 19.5%, respectively. In test [7], the IC50 was 3200 nM.

These data come from ChEMBL document CHEMBL1158497, “Arylpyrrolizines as inhibitors of microsomal prostaglandin E2 synthase-1 (mPGES-1) or as dual inhibitors of mPGES-1 and 5-lipoxygenase (5-LOX)” (J Med Chem, 2009).
